Experimental data from article PMC6215875 (Cancer Science, 2018).
Like-named read-outs stand apart in the source and are kept apart here.

Key:
[1] = target: KIT mutants (Homo sapiens, UniProt P10721, D816V); settings: COS-1, D816V in exon 17; cited from earlier work
[2] = tested on: advanced GIST; settings: cited from earlier work; for median PFS: advanced GIST patients
[3] = tested on: KIT mutants; type: cell-based; settings: 1 μmol/L; for suppression of KIT activation (phosphorylation): COS-1, 4 double mutations (∆557-558 with V654A, T670I, D820G or N822K); for suppression of KIT phosphorylation: COS-1, single mutations in exons 13, 14, and 17, 30 minutes
[4] = tested on: GIST48 cells; assay: Cell cycle analysis, GIST48; type: cell-based; settings: GIST48, 1 μmol/L
In short: (§1)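 Test compound added at the doses stated, and cells harvested over a time course. Cells washed twice in PBS, fixed overnight in cold 70% ethanol, and pelleted at 5000 g for 5 min. Pellets incubated with 0.2 mg/mL RNase A for 1 h, then stained with 20 μg/mL propidium iodide at room temperature. DNA content read by flow cytometry. Mean ± SE of triplicate experiments.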

[5] = tested on: GIST-T1 cells; assay: Cell proliferation assay, GIST-T1; type: cell-based; settings: imatinib-sensitive GIST-T1, Figure S2A
In short: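 GIST-T1 cells were grown in RPMI-1640 with 10% FBS at 37°C, 5% CO₂. 4 × 10⁴ cells were exposed to a range of test compound doses for 120 h. They were then stained with methylene blue for 1 h, and absorbance was read at […].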

[6] = Body weight and survival of GIST430 xenograft mice; type: in vivo; settings: regorafenib 30 mg/kg; for body weight (mean ± SE): oral, 2 weeks, BPR1J373 50 mg/kg, sunitinib 40 mg/kg
In short: (§2)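 Male NOD-SCID mice (6–8 weeks, SPF) received GIST430 cells (2 × 10⁷/mouse) s.c. At 50–100 mm³, vehicle or test compound in 20% (2-hydroxypropyl)-β-cyclodextrin was given orally on days 1–5 weekly for 2 weeks. Controls n=5, treated groups n=6. Tumor volume (length × width² × π/6) and body weight were recorded three times weekly up to 16 days. Comparison: Wilcoxon rank sum.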

[7] = tested on: GIST430 xenograft; assay: GIST430 xenograft in NOD-SCID mice; type: in vivo; settings: for KIT and KIT phosphorylation in tumors compared with controls: GIST430 xenograft tumors after treatment, Figure 6B
In short: as §2

[8] = tested on: GIST430 cells; assay: Cell cycle analysis, GIST430; type: cell-based; settings: BPR1J373 at 10 nmol/L, 100 nmol/L, and 1 μmol/L
In short: as §1

KIT mutants (Homo sapiens, UniProt P10721, D816V), sequence (P10721 26-976 D816V): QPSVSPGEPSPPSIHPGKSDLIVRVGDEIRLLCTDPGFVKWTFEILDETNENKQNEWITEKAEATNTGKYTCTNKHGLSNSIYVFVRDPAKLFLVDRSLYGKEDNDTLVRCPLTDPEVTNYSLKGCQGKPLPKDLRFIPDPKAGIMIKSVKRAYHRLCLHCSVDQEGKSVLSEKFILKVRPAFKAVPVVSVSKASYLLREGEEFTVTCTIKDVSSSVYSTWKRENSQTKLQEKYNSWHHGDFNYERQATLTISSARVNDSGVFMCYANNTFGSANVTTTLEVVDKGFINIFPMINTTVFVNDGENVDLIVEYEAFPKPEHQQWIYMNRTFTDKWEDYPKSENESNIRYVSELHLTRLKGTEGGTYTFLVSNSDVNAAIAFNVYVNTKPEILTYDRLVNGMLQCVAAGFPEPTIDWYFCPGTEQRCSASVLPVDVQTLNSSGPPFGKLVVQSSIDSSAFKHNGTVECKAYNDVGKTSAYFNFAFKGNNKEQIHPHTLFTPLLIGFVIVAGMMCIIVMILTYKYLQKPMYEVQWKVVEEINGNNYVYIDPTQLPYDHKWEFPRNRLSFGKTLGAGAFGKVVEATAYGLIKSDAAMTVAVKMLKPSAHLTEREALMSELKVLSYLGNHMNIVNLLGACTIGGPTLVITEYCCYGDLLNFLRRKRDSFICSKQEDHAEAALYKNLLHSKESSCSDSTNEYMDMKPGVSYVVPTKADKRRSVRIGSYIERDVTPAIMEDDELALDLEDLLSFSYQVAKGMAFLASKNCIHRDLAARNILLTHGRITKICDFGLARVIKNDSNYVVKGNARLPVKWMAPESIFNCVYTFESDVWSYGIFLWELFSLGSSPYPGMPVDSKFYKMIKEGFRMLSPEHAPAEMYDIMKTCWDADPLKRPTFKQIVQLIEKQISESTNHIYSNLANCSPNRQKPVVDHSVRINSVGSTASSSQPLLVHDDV

| SMILES | suppression of KIT phosphorylation [1] | disease control rate ([2]; advanced GIST, initial phase II study) [%] | suppression of KIT activation (phosphorylation) [3] | suppression of KIT phosphorylation [3] | cell cycle change [4] | antiproliferative effect [5] | median PFS ([2]; third-line treatment, phase III) [months] | body weight (mean ± SE) [6] [g] | mice that died before completion of the experiment ([6]; 6 mice, died at day 14) | KIT and KIT phosphorylation in tumors compared with controls [7] | cell cycle change [8] | median PFS ([2]; second-line treatment) [months] | antitumor effect vs control, P (Wilcoxon rank sum test) ([7]; oral, day 1 to day 5 per week for 2 weeks, BPR1J373 50 mg/kg, sunitinib 40 mg/kg) |
| --- | --- | --- | --- | --- | --- | --- | --- | --- | --- | --- | --- | --- | --- |
| Cc1ccc(NC(=O)c2ccc(CN3CCN(C)CC3)cc2)cc1Nc1nccc(-c2cccnc2)n1 [Imatinib] | resistant | 81.6 | variable effects | differentially suppressed | Neither 1 μmol/L imatinib nor nilotinib induced S or G2/M arrest | – | – | – | – | – | – | – | – |
| Cc1cn(-c2cc(NC(=O)c3ccc(C)c(Nc4nccc(-c5cccnc5)n4)c3)cc(C(F)(F)F)c2)cn1 [Nilotinib] | resistant | – | variable effects | differentially suppressed | Neither 1 μmol/L imatinib nor nilotinib induced S or G2/M arrest | best antiproliferative effects | – | – | – | – | – | – | – |
| CNC(=O)c1cc(Oc2ccc(NC(=O)Nc3ccc(Cl)c(C(F)(F)F)c3)c(F)c2)ccn1 [Regorafenib] | – | – | variable effects | differentially suppressed | only a mild increase in subG1 and a mild decrease in S and G2/M proportions | – | 4.8 | 28.82 ± 0.52 | 1 | decreased expression levels of KIT and KIT phosphorylation | did not induce significant cell cycle changes | – | – |
| CCN(CC)CCNC(=O)c1c(C)[nH]c(/C=C2\C(=O)Nc3ccc(F)cc32)c1C [Sunitinib] | resistant | – | variable effects | differentially suppressed | – | best antiproliferative effects | – | 29.1 ± 1.04 | – | decreased expression levels of KIT and KIT phosphorylation | – | 6.8 | 0.03 |
